Bioassay records deposited in PubChem BioAssay by Sanford-Burnham Center for Chemical Genomics.
The list is a sample of the results.
Apaf-1 act = human Apaf-1 activation; O14727; Apaf-1 apoptosome caspase-3 activation, DEVD-Rh110 fluorescence; hits give low values; activity change, negative = activation, % at 20 µM; 0.31% of 330,000 active; AID 489031;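 active = activity change at or below -40% at 20 µM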
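Schedule: 30 min preincubation, 50 min reaction, room temperature / System: biochemical Apaf-1 apoptosome reconstitution / Medium: 20 mM HEPES pH 7.5 with CHAPS, BSA / Evaluation: Caspase-3 cleavage activity downstream of Apaf-1 activation / Detection: Caspase-3-released Rh110 fluorescence, 540 nm emission, 480 nm excitation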
Rh110 act interf = Rh110 signal interference in Apaf-1 activator counter-screen; shares compounds with Apaf-1 act; 980 tested, under 10 active; AID 504616; fluorescence interference (activity change), % at 20 µM, hits read low; Rh110 fluorescence interference, quenched caspase reaction, Ex480/Em540;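 active = mean activity change at or below -40% when tested at 20 µM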
Apaf-1 act conf2 = Apaf-1 (human) activation, single-dose confirmed. shares compounds with Apaf-1 act. reconstituted apoptosome caspase-3 activity, DEVD-Rh110 fluorescence; hits give low values. activity change, negative = activation, % at 20 µM. 5% of 980 active. AID 504617;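 active = mean activity change at or below -40%, meaning activation of 40% or more, at 20 µM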
Each line names hits and unclear results; the compound was inactive in the other large screens (follow-up assays come after a bar, where shown).

CCOCCCNc1nc2nc3ccc(C)cn3c(=O)c2cc1C(=O)NCC1CCCO1 (stereo unspecified)	Apaf-1 act -69 | Rh110 act interf inactive | Apaf-1 act conf2 inactive
COc1ccc(CCN(C)C(=O)c2ccc(COc3ccccc3)o2)cc1OC	none
CCCCCCCCCCCCCCCC[n+]1ccc(/C=N/O)cc1	none
COCCn1c(N)c(C(=O)NCc2cccs2)c2nc3ccccc3nc21	none
CCC(CO)Oc1cc(NCc2ccccc2OC)c2ncn(C(C)C)c2c1 (stereo unspecified)	none
Cc1cccc(C(=O)N/N=C/c2ccncc2)c1	Apaf-1 act -45 | Rh110 act interf inactive | Apaf-1 act conf2 inactive
CCOc1ccc(CCNC(=O)c2ccc3c(=O)[nH]c4c(C(=O)NC(C)C)sc(=S)n4c3c2)cc1	Apaf-1 act -515 | Rh110 act interf inactive | Apaf-1 act conf2 inactive
c1csc(Cc2nn3c(-c4ccncc4)nnc3s2)c1	none
Cc1ccc(NC(=O)CN(C)C(=O)c2ccc3[nH]c4c(c3c2)CC(C)CC4)cc1 (stereo unspecified)	none
C#CCOCCOCCOCCNc1nc(N2CCN(C(=O)CCCCCCCCCCNC(=O)[C@H](CCC(=O)O)n3cc(CCCCCN)nn3)CC2)nc(N2CCN(C(=O)CCCCCCCCCCNC(=O)[C@@H]([C@H](C)O)n3cc(C)nn3)CC2)n1	none
COc1cc2sc(-c3ccccc3OC)c(-c3ccc(OCCN4CCCCC4)cc3)c2cc1OC	none
Cc1ccc(S(=O)(=O)N2CCN(C(=O)CCOc3cc(C)ccc3C)CC2)cc1	none
Cc1nc2c(=O)[nH]c(=S)n(C)c2nc1C	Apaf-1 act -262.5 | Rh110 act interf inactive | Apaf-1 act conf2 inactive
CC(C)CCOc1ccc(C(CC(N)=O)C(=O)O)cc1 (stereo unspecified)	Apaf-1 act -41.3 | Rh110 act interf inactive | Apaf-1 act conf2 inactive
COc1ccc(-c2oc3ccc(-c4cc(OC)c(OC)c(OC)c4)cc3c2-c2ccc(OC)cc2)cc1	Apaf-1 act -211 | Rh110 act interf inactive | Apaf-1 act conf2 inactive
OCCCCNc1cccc2ccccc12	none
CC(=C/c1ccco1)/C=N/NC(=O)CSc1nnc(SCc2ccc(C)cc2)s1	Apaf-1 act -89.9 | Rh110 act interf inactive | Apaf-1 act conf2 inactive
Oc1ccccc1CNc1cccc2cccnc12	none
CNC(=S)N/N=C(\C)c1ccc(C)c(C)c1	Apaf-1 act -246 | Rh110 act interf inactive | Apaf-1 act conf2 inactive
CCC(C)Sc1ccc(-c2nc3ccc(C)cn3c2NC2CCCCC2)cc1 (stereo unspecified)	none
CCCCOc1cc(NCc2ccccc2)c2ncn(C(C)C)c2c1	none
CCN(Cc1ccccc1)C(=O)C1CCC(CNc2c(N3CCOCC3)c(=O)c2=O)CC1 (stereo unspecified)	Apaf-1 act -410 | Rh110 act interf inactive | Apaf-1 act conf2 inactive
COc1ccc(CC(=O)Nc2ccc(S(=O)(=O)Nc3onc(C)c3C)cc2)cc1OC	Apaf-1 act -90.5 | Rh110 act interf inactive | Apaf-1 act conf2 inactive
N#CC1=C2SCN(Cc3ccccc3)CN2C(=O)CC1c1cccs1 (stereo unspecified)	none
CC(C)Oc1cccc(C(=O)Nc2ncn[nH]2)c1	Apaf-1 act -48 | Rh110 act interf inactive | Apaf-1 act conf2 inactive
C#CCOCCOCCOCCNc1nc(N2CCN(C(=O)CCCCCCCCCCNC(=O)[C@H]([C@@H](C)CC)n3cc(CCCCCN)nn3)CC2)nc(N2CCN(C(=O)CCCCCCCCCCNC(=O)[C@H](CO)n3cc(CCCCCN)nn3)CC2)n1	none
Cc1ccc(C(=O)NC(C(=O)Nc2ccccc2)c2ccccc2)cc1 (stereo unspecified)	Apaf-1 act -55 | Rh110 act interf inactive | Apaf-1 act conf2 inactive
CC1=NN(c2ccc(Br)cc2)C(=O)/C1=C/c1cccs1	none
CC(C)[C@H](N)C(=O)OCCOCn1cnc2c(=O)[nH]c(N)nc21	none
NC(=O)c1cc(N)ccc1N1CCCC1	none
Cc1ccccc1Cn1cc(/C=N/n2cnnc2)c2ccccc21	Apaf-1 act -56.8 | Rh110 act interf inactive | Apaf-1 act conf2 inactive
CCCCCc1ccc(OCCC[n+]2ccccc2)c(CCCCC)c1	none
CCN1CCN(Cc2ccc(NC(=O)c3cc(NC(=O)c4cncc(-c5cccs5)c4)cc(OC)c3)cc2C(F)(F)F)CC1	none
Cc1ccc(S(=O)(=O)NCCN2CCOCC2)c(C)c1C	Apaf-1 act -47.7 | Rh110 act interf inactive | Apaf-1 act conf2 inactive
CN(CCO)c1nc(N)c2c(N)nc3c(c2c1C#N)CC(=O)N3C1CCCC1	none
NC1(C#Cc2ccc3oc(=O)c(-n4cc(-c5ccsc5)nn4)cc3c2)CCCCC1	none
CCN(CC)CCN(C(=O)c1ccc2c(c1)CCCC2)c1nc2ccc(OC)cc2s1	none
COC(=O)CCC(=O)OC1(C)C(=O)C2=CN(CCN3CCOCC3)C(c3ccc(OC)cc3)=CC2=C(Br)C1=O (stereo unspecified)	none
Cc1ccc(-c2nn3c(C)nnc3c3ccccc23)cc1S(=O)(=O)NC(C)c1ccccc1 (stereo unspecified)	none
O=C1Nc2ccccc2Nc2ccc([N+](=O)[O-])cc21	none
CC1=CC(C)(C)NC(=S)N1C(C)c1ccccc1 (stereo unspecified)	Apaf-1 act -56 | Rh110 act interf inactive | Apaf-1 act conf2 inactive
COc1ccc(SC[C@H](C)CN2CC[C@H](NC(=O)OCc3ccccc3)CCC2=O)cc1	none
COC1=CC(=O)c2ccccc2C1=O	none
CCCCN(CCCC)C(=S)N/N=C/c1c(C)[nH]n(-c2ccccc2)c1=O	none
CN1CCc2c(C#N)c(N3CCCCC3)nc(NCc3ccccc3)c2C1	none
CCN1CCN(CCNC(=O)c2ccc3nc(-c4cccc(C)c4)c(-c4cccc(C)c4)nc3c2)CC1	none
CCN(CC)CCCNc1ccc(-c2nnc(-c3ccc(OCC(C)C)cc3)o2)cn1	none
COc1ccc(Nc2ccc3c(c2)=NC2(CCCCC2)[N+]=3[O-])cc1	none
CN(C)S(=O)(=O)c1cccc(NC(=O)COC(=O)/C=C/c2ccco2)c1	none
Cc1ccc(C(=O)N/N=C/c2ccc(-c3ccccc3[N+](=O)[O-])o2)cn1	none
COc1ccc(CCNC(=O)COC(=O)c2cccs2)cc1OC	Apaf-1 act -163.2 | Rh110 act interf inactive | Apaf-1 act conf2 inactive
O=C(c1ccccc1)c1coc2c1C(=O)c1ccccc1C2=O	none
CC(C)Cc1nnc(NC(=O)C2CSC3(C)CCC(=O)N23)s1 (stereo unspecified)	Apaf-1 act -83.4 | Rh110 act interf inactive | Apaf-1 act conf2 inactive
CC1=NN(c2ccc(C)cc2C)C(=O)C1C(c1ccccc1O)C1C(=O)N(c2ccc(C)cc2C)N=C1C (stereo unspecified)	none
COc1c(Cl)cc(Cl)cc1C(=O)Nc1ccccc1N1CCN(C(C)=O)CC1	Apaf-1 act -325.3 | Rh110 act interf inactive | Apaf-1 act conf2 inactive
COc1ccc(C2/C(=C(/O)c3ccc4c(c3)CC(C)O4)C(=O)C(=O)N2CCCn2ccnc2)cc1 (stereo unspecified)	none
Cc1ccc(NC(=S)Nc2cccc3cnccc23)cc1	none
Clc1ccccc1-c1nn2c(-c3ccncc3)nnc2s1	none
C=C(C)C(=O)Nc1cccc(C2=NOC3(C2)C[C@@H](C(N)=O)N(C(=O)CC(c2ccccc2)c2ccccc2)C3)c1 (stereo partly specified)	Apaf-1 act -107 | Rh110 act interf inactive | Apaf-1 act conf2 inactive
COC(=O)C1=C(C)N(Cc2ccccc2)C(=NCCc2c[nH]c3ccccc23)N[C@H]1c1ccccc1	none
Cc1ccc(/C=C/c2onc(C)c2S(=O)(=O)N2CCC(C(=O)N3CCN(C)CC3)CC2)cc1	none
c1ccc(C[C@H]2CN=C(Nc3ccccc3)N2CCCC2CCCCC2)cc1	none
C#CCOCCOCCOCCNc1nc(N2CCN(C(=O)CCCCCCCCCCNC(=O)[C@@H](CCC(=O)O)n3cc(CCCCCN)nn3)CC2)nc(N2CCN(C(=O)CCCCCCCCCCNC(=O)[C@H]([C@@H](C)CC)n3cc(CCCCCN)nn3)CC2)n1	none
Cc1[nH]n(-c2ccccc2)c(=O)c1C(c1cccc([N+](=O)[O-])c1)c1c(C)[nH]n(-c2ccccc2)c1=O	none
